SUMO1-SIM PPI: modulators of SUMO1 protein-protein interactions, primary screen, biochemical, uHTS; SUMO1 binding to a labelled peptide, TR-FRET, 1 h; 0.33% of 360,000 active; inhibition, % at 20 µM; AID 602429, 2012; Small ubiquitin-related modifier 1 (Homo sapiens), P63165; in the data active means inhibition above about 37%
Scp-1 inhibitor: Scp-1 phosphatase inhibitors, primary screen, biochemical, colorimetric, uHTS | Carboxy-terminal domain RNA polymerase II polypeptide A small phosphatase 1 (Homo … | 0.88% of 340,000 active | Recombinant Scp1, phosphopeptide, malachite green phosphate absorbance | inhibition, % at 20 µM;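 active means inhibition above about 50% at 20 µM, limit read from the data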
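Test system: SCP-1 phosphatase catalytic domain, residues 76-261 | Compound dosing: One concentration, 20 µM, with 1.0% DMSO | Schedule: 45 min room-temperature reaction, 5 min colour, 30 min stabiliser | Detection: Absorbance at 630 nm | Read-out basis: % inhibition of SCP-1 phosphate liberation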
DNMT1 block: human DNMT1 methyltransferase inhibitors, primary screen, biochemical, molecular beacon, fluorescence, HinP1I cleavage, uHTS; 0.83% of 360,000 active; inhibition (reported as % activation of signal), % at 10 µM; AID 588458, 2011; DNA (cytosine-5)-methyltransferase 1 (Homo sapiens), P26358; in the data active means inhibition above about 50%
Target sequence (P26358 504-1616 limits assumed): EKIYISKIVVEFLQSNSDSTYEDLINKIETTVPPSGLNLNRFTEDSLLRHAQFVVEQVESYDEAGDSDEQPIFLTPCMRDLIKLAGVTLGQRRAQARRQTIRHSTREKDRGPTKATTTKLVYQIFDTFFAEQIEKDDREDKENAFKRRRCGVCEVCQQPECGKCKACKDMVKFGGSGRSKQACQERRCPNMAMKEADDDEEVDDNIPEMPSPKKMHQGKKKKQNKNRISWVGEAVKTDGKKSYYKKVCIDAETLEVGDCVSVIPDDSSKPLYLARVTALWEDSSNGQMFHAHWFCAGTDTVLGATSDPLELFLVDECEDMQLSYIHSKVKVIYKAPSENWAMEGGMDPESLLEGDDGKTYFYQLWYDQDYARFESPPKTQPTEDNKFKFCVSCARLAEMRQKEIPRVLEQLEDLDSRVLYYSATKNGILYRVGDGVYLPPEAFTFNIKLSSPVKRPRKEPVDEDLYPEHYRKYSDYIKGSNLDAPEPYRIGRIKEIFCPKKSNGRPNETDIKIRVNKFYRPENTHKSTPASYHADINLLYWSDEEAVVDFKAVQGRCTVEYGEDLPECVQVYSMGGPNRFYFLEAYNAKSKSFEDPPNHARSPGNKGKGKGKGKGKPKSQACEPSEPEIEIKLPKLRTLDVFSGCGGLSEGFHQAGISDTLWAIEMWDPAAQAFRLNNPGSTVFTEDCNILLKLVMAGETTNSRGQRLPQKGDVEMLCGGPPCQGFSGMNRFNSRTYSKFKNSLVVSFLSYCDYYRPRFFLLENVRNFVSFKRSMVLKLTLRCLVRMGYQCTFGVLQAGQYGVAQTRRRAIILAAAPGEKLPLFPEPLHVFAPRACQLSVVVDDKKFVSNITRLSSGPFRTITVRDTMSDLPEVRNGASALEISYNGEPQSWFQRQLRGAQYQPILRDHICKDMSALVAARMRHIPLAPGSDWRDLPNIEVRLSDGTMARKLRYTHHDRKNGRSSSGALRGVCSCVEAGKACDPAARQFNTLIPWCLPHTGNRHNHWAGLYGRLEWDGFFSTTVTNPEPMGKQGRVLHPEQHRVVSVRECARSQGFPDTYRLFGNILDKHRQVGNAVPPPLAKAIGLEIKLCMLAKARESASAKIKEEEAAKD
LMPTP block: LMPTP phosphatase inhibitors, primary screen, biochemical, fluorescence intensity, uHTS; Low molecular weight phosphotyrosine protein phosphatase (Homo sapiens), P24666; recombinant LMPTP-A, OMFP fluorogenic substrate; inhibition, % at 20 µM; 0.22% of 360,000 active;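 active means compounds that cut the enzyme signal by at least half of the control window in the single-dose screen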
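Test system: LMPTP-A phosphatase enzyme; input: 0.625 nM LMPTP-A final; reagent: OMFP substrate, 400 µM final; compound dosing: 20 µM single dose, 3% DMSO; incubation: 50 min dark incubation at room temperature; measured by: endpoint fluorescence intensity from OMFP dephosphorylation; measure: % inhibition relative to no-enzyme and uninhibited control wells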
HKDC1 inhibitor: HKDC1 hexokinase inhibitors, primary screen, biochemical, fluorescence, uHTS | 0.16% of 340,000 active | Q2TB90 | inhibition, % at 20 µM | recombinant HKDC1, G6PDH/diaphorase resazurin coupled fluorescence;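 active means inhibition above about 35% when tested at 20 µM, limit read from the data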
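Test system: HK5 enzyme. Quantity: 5 µg/mL HK5 final. Reagent: glucose and ATP substrates. Schedule: 90 min reaction incubation at room temperature, dark. Technique: resazurin-to-resorufin fluorescence via G6PDH and diaphorase coupling, 525/613 nm. Control set: DMSO wells with and without enzyme mix.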
STEP inh: STEP phosphatase inhibitors, primary screen, biochemical, fluorescence intensity, uHTS; inhibition, % at 20 µM; AID 588621, 2011; Tyrosine-protein phosphatase non-receptor type 5 (Homo sapiens), P54829; recombinant STEP, OMFP fluorogenic substrate; 0.25% of 360,000 active;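 active means inhibition at 20 µM, scaled per plate between control wells, above about 37%, limit read from the data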
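medium = Bis-Tris buffer pH 6.0, 2.5 mM DTT, 0.005% Tween 20 | test system = STEP (striatal-enriched tyrosine phosphatase) enzyme, cell-free | measure = normalized % inhibition | compound dosing = 20 µM, 1% DMSO | also added = 25 µM OMFP | schedule = reaction 20 min, ambient temperature | measured by = fluorescence read at 480 nm ex / 540 nm em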
Beacon interf DR: spectral interference with molecular beacon fluorescence, dose response, artefact control for DNMT1 inhibitor project, biochemical, fluorescent molecular beacon. shares compounds with DNMT1 block. spectral interference counter-screen. IC50, µM. 200 tested, under 10 active. AID 602382, 2012; call rule not given here
DNMT1 inh conf: DNMT1 methyltransferase inhibitor retest, confirmation, biochemical, molecular beacon, fluorescence, single concentration; shares compounds with DNMT1 block; DNMT1 molecular beacon HinP1I cleavage; inhibition, % at 10 µM; 8% of 2,300 active; AID 602385, 2012;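 active means average inhibition of at least 30% in the single-concentration confirmation test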
DNMT1 interf: counter-screen for DNMT1 inhibitors: spectral interference. activation (fluorescence interference), % at 10 µM. 1% of 2,300 active. DNMT1 molecular beacon spectral interference counterscreen, fluorescence 485/520. shares compounds with DNMT1 block. AID 602387;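 active means activation of at least 30% at 10 µM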;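 further: DNMT1 catalytic domain with a HinP1I cleavage step and a FAM/dabcyl DNA beacon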
Each line names hits and unclear results; the compound was inactive in the other large screens (follow-up assays come after a bar, where shown). Hits are enriched below; roughly 1.8% of the tested compounds scored in any of these assays.

CCOc1ccc(Br)cc1C(=O)Nc1ccc(C(=O)NCC(C)C)cc1	DNMT1 block 63 | DNMT1 inh conf inactive | DNMT1 interf inactive
Cc1ccccc1C1NC(=O)c2ccccc2O1 (stereo not drawn)	DNMT1 block 75 | DNMT1 inh conf inactive | DNMT1 interf inactive
O=C(O)c1cccc(-c2noc(-c3cccc(Cl)c3)n2)c1	DNMT1 block 83 | DNMT1 inh conf inactive | DNMT1 interf inactive
Cc1nnc(-c2ccco2)c2cn(-c3cccc(Br)c3)nc12	DNMT1 block 91 | DNMT1 inh conf inactive | DNMT1 interf inactive
O=C1CSc2ccc(S(=O)(=O)N3CCN(c4ccccc4F)CC3)cc2N1	none
Cc1ccc(-n2nnnc2CNC(=O)C(=O)c2c[nH]c3ccccc23)cc1C	none (no result: Scp-1 inhibitor, HKDC1 inhibitor)
Cc1ccc(/C=N/NC(=O)c2ccc(NC(=O)c3ccc(Cl)cc3)cc2)o1	none
Cc1ccccc1-c1cccc([C@@H]2C[C@H]3[C@H](CON3C)CN2C(=O)CCc2ccccc2)c1	DNMT1 block 78 | DNMT1 inh conf inactive | DNMT1 interf inactive
COc1ccc(/C=C/C(=O)C(C)(C)C)cc1OC	DNMT1 block 50 | DNMT1 inh conf inactive | DNMT1 interf inactive
Cc1nn(CCO)c2nc(-c3cccs3)cc(C(F)(F)F)c12	DNMT1 block 60 | DNMT1 inh conf inactive | DNMT1 interf inactive
CC(=O)c1ccc(N=Nc2ccc(C)cc2)cc1	none
CN(C)C=Nc1ncc2c3ccccc3n(CCN(C)C)c2c1C#N	none
COc1ccc(-c2csc(NC(CO)c3nc4ccccc4n3CCCO)n2)cc1 (stereo not drawn)	none
COc1ccc(S(=O)(=O)CCC(=O)N2CCN(c3ccc([N+](=O)[O-])cc3)CC2)cc1	none
CCCC(=O)C1=C(O)C(C(=O)OC)C(C)(C)CC1=NCCc1ccccc1 (stereo not drawn)	none
O=C(NC1CCC(O)CC1)C1CCN(S(=O)(=O)c2c(Cl)cccc2Cl)CC1 (stereo not drawn)	none
COc1ccc(C2C(C(=O)c3ccccc3)=C(C)Nc3nc4ccccc4n32)cc1OC (stereo not drawn)	DNMT1 block 59 | DNMT1 inh conf inactive | DNMT1 interf inactive
Cc1ccccc1C(=O)Nc1nnc(S(=O)(=O)N2CCCCC2)s1	none
COc1ccc(/C=N/NC(=O)c2cccc([N+](=O)[O-])c2)c2ccccc12	DNMT1 block 51 | DNMT1 inh conf inactive | DNMT1 interf inactive
CC(Oc1ccc(Br)cc1)C(=O)O/N=C(\N)c1ccncc1 (stereo not drawn)	none
O=C1COc2ccc(C(=O)COC(=O)CNC(=O)c3ccco3)cc2N1	none
O=c1cc(CN2CCN(c3ccc(F)cc3)CC2)c2cc3c(cc2o1)CCCC3	DNMT1 block 63 | DNMT1 inh conf inactive | DNMT1 interf inactive
COc1cccc(N(C(=O)Cn2nnc(-c3cccs3)n2)C(C(=O)NC2CCCCC2)c2ccncc2)c1 (stereo not drawn)	DNMT1 block 68 | DNMT1 inh conf inactive | DNMT1 interf inactive

Screening results (PubChem)
